Bioassay records from PubChem.
A selection follows.
KCNK3 inh – human KCNK3 channel inhibition, primary screen; O14649; CHO-KCNK3 thallium flux, FluxOR fluorescence; active compounds read low; B-score at 10 µM; 340,000 compounds, 0.84% hits; AID 602410;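 active = B-score under library mean minus 4 SD, starting fluorescence ratio at most library mean plus 5 SD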;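 also: more negative B-score means stronger inhibition of thallium flux through KCNK3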
KCNK9 inh – blocks the human KCNK9 two-pore domain potassium channel. Q9NPC2. HEK293 KCNK9, FluxOR thallium flux fluorescence; active compounds read low. B-score at 10 µM. 310,000 compounds, 1.2% hits. AID 488922;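 active = ratio B-score over 3 SD below the library mean, with starting fluorescence within 5 SD of its mean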;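 also: negative B-score means less thallium flux so channel inhibition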
hERG protect – hERG (human) protection from proarrhythmic block | Q12809 | CHO-hERG, FluxOR thallium flux, dofetilide IC70 present | activation (rescue from dofetilide block), less the hit threshold, % at 10 µM | 310,000 compounds, 0.51% hits | AID 1511;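 active = activation above the mean of controls blocked by dofetilide plus 5 SD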;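 also: thallium influx through hERG after potassium depolarization seen as dye fluorescence rise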
KCNQ1 pot – human KCNQ1 channel potentiation or activation; P51787; CHO-K1 KCNQ1, thallium flux FluxOR fluorescence; active compounds read high; B-score at 10 µM; 310,000 compounds, 0.35% hits; AID 2648;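 active = fluorescence ratio B-score, a plate-corrected score, at least three library SD, with initial intensity B-score within 5 SD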
Target sequence (P51787 whole entry, looked up): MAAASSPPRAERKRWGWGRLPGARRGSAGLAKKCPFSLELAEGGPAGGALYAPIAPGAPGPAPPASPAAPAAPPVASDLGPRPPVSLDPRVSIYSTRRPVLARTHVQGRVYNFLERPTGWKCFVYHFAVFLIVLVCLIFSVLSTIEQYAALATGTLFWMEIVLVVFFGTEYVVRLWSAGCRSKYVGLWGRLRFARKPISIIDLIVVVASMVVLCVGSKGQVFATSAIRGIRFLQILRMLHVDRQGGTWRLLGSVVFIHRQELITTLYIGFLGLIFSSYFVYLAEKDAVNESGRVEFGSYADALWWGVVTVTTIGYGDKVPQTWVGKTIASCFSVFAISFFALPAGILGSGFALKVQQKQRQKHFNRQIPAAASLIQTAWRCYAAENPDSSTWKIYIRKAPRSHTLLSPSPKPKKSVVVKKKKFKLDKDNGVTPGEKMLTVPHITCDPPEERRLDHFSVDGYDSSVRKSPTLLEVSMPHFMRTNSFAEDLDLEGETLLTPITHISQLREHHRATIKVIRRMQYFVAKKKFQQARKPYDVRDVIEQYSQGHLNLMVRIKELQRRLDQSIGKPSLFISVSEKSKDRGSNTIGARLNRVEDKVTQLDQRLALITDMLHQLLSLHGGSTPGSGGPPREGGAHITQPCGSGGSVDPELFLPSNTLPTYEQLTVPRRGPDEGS
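Test system: CHO-K1 cells stably expressing KCNQ1 / Medium: assay buffer / Also added: depolarizing K+/Tl+ stimulus, K2SO4 and Tl2SO4 each 12.5 mM in 5x stock / Incubation: 90 min dye loading and 20 min compound exposure, both at room temperature / Signal: thallium influx via FluxOR fluorescence, kinetic imaging / Evaluation: B score of baseline-normalized fluorescence ratio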
KCNQ1 inh – human KCNQ1 channel inhibition. 310,000 compounds, 1.3% hits. CHO-K1 KCNQ1, FluxOR thallium flux fluorescence; active compounds read high. P51787. B-score at 10 µM;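 active = compounds whose thallium flux B-score, printed positive for inhibition, exceeds three library SD while starting fluorescence stays within three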;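 also: channel opened by potassium depolarization with thallium stimulus after 20 min compound exposure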
PHOSPHO1 block – blocks human PHOSPHO1 phosphatase activity. recombinant PHOSPHO1, absorbance phosphatase assay. 290,000 compounds, 1.1% hits. AID 1565. inhibition, % at 13.3 µM. Q8TCT1; in the data active = inhibition above about 60%
KCNK9 inh conf – human KCNK9 inhibitor confirmation | shares compounds with KCNK9 inh | HEK293 KCNK9 cells, FluxOR thallium flux fluorescence | inhibition, % at 10 µM | 4,900 compounds, 43% hits | AID 492992;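 active = thallium signal inhibited by more than 5 SD of the compound-free buffer control wells, on both duplicate plates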;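 also: 0% = assay buffer control wells without compound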
Kir21 sel – mouse Kir2.1 off-target activity of KCNK9 modulators | shares compounds with KCNK9 inh | Kir2.1 cells, FluxOR thallium flux fluorescence | inhibition, % at 10 µM | 4,900 compounds, 4% hits | AID 492993;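 active = thallium signal drop more than 5 SD beyond the mean of the no-compound control wells, seen in both duplicate plates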;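 also: signal is fluorescence rise after thallium addition divided by baseline fluorescence; plate controls were assay buffer only for no effect and full block by chlorpromazine control for full effect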
HEK293 Tl ctr – second check of KCNK9 modulator effects in non-induced HEK293 cells; shares compounds with KCNK9 inh; FluxOR thallium flux; inhibition, % at 10 µM; 4,900 compounds, 40% hits;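 active = thallium signal drop beyond 5 SD of the untreated control mean, on both duplicate plates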;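 also: plate controls were buffer only IC0 wells for no effect and SID17386958 at its maximal inhibitory level for full effect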
Numbers without * were called inactive.

What do the screens show for `Cc1ccc(-c2csc(NC(=O)c3cccc(C)c3)c2C(=O)O)cc1`?
KCNK3 inh: inactive; KCNK9 inh: inactive; hERG protect: -9; KCNQ1 pot: inactive; KCNQ1 inh: inactive; KCNK9 inh conf: inactive; Kir21 sel: inactive; HEK293 Tl ctr: inactive

How did Cn1c(=O)c2c(nc(N/N=C/c3ccc(OC(=O)c4ccco4)cc3)n2Cc2ccc(F)cc2)n(C)c1=O do in these assays?
KCNK3 inh: inactive; KCNK9 inh: inactive; hERG protect: -12; KCNQ1 pot: inactive; KCNQ1 inh: inactive; PHOSPHO1 block: 6

Results for COc1ccc(-n2nc([N+](=O)[O-])c(=NCCc3ccc(C)cc3)n2O)cc1 ?
KCNK3 inh: inactive; KCNK9 inh: inactive; hERG protect: -13; KCNQ1 pot: inactive; KCNQ1 inh: inactive; PHOSPHO1 block: -10; KCNK9 inh conf: inactive; Kir21 sel: inactive; HEK293 Tl ctr: inactive

How did Cc1c(C)c(C)c(C(=O)c2ccc(NC(=O)c3ccccc3C(=O)O)cc2)c(C)c1C do in these assays?
KCNK3 inh: inactive; KCNK9 inh: inactive; hERG protect: -12; KCNQ1 pot: inactive; KCNQ1 inh: inactive; PHOSPHO1 block: 31; KCNK9 inh conf: inactive; Kir21 sel: inactive; HEK293 Tl ctr: inactive

What do the screens show for `CC(C)c1nc2sc3c(=O)[nH]cnc3c2c2c1CCC2`?
KCNK3 inh: inactive; KCNK9 inh: inactive; hERG protect: -8; KCNQ1 pot: inactive; KCNQ1 inh: inactive; PHOSPHO1 block: -10

How did CC1CCC(NC(=O)COC(=O)c2cccnc2Cl)CC1 (stereo unspecified) do in these assays?
KCNK3 inh: inactive

What do the screens show for `OCCN1CCN(CC/C=C2/c3ccccc3Sc3ccc(C(F)(F)F)cc32)CC1`?
KCNK3 inh: inactive; KCNK9 inh: inactive; hERG protect: -19; KCNQ1 pot: inactive; KCNQ1 inh: inactive

How did CC(=O)Nc1ccc(Cc2ccncc2)cc1 do in these assays?
KCNK3 inh: inactive; KCNK9 inh: inactive; hERG protect: -13; KCNQ1 pot: inactive; KCNQ1 inh: inactive; PHOSPHO1 block: -24

Results for O=C(NC1CCCCC1)c1cc(-c2ccc(F)cc2)on1 ?
KCNK3 inh: inactive; KCNK9 inh: inactive; hERG protect: -5; KCNQ1 pot: inactive; KCNQ1 inh: inactive; PHOSPHO1 block: 36

Results for O=C(CCc1ccccc1)NCC1(c2ccccc2)CCCC1 ?
KCNK3 inh: inactive; KCNK9 inh: inactive; hERG protect: -6; KCNQ1 pot: inactive; KCNQ1 inh: inactive; PHOSPHO1 block: 11

What do the screens show for `CCN1C(=O)[C@H]2[C@@H](c3ccc(SC4CCCCC4)cc3)N[C@@](CC(C)C)(C(=O)OC)[C@H]2C1=O`?
KCNK3 inh: inactive; KCNK9 inh: inactive; hERG protect: -10; KCNQ1 pot: inactive; KCNQ1 inh: inactive

What do the screens show for `COC(=O)Cn1cnc2c1c(=O)n(C)c(=O)n2C`?
KCNK3 inh: inactive; KCNK9 inh: inactive; hERG protect: -4; KCNQ1 pot: inactive; KCNQ1 inh: inactive; PHOSPHO1 block: 7
